ChEMBL document CHEMBL3751740, “New MKLP-2 inhibitors in the paprotrain series: Design, synthesis and biological evaluations” (Bioorg Med Chem, 2016)

Experiments:
[1] = target: T1, Kinesin-like protein KIF11 (Homo sapiens) (UniProt P52732); assay: Inhibition of porcine brain microtubule-stimulated human recombinant GST-tagged Eg5 ATPase activity at 1 mM by microplate reader in presence of Mg2+ ATP relative to control
T1 sequence (whole entry): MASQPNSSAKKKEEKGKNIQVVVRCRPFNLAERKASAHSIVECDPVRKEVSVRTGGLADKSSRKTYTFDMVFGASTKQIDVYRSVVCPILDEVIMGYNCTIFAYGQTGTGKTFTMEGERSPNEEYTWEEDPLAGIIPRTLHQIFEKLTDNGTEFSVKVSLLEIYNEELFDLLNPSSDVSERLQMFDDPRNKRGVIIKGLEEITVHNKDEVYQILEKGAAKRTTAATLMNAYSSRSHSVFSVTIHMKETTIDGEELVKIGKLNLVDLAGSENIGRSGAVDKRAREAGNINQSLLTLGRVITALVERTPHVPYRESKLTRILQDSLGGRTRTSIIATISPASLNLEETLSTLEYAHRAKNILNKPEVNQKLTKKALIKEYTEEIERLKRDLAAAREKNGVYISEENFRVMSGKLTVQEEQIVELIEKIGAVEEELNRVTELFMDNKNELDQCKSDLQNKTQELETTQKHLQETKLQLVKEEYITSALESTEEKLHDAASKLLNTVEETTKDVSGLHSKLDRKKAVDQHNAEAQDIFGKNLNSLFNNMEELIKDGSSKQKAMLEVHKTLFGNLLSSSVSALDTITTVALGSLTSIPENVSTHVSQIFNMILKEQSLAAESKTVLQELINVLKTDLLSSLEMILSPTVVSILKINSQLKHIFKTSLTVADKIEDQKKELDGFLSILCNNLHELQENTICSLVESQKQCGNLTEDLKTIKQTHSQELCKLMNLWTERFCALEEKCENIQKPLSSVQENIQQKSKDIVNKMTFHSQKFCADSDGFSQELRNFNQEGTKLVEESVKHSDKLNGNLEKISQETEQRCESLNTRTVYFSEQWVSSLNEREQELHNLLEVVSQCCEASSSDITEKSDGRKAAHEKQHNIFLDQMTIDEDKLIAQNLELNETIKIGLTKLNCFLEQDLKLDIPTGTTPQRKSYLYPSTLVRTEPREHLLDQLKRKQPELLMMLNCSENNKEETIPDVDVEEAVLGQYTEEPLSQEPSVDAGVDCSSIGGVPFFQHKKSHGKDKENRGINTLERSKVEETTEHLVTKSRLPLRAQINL
Outline: (§1)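 Motor domain at 15 µM final, in 7.5 mM PIPES-NaOH pH 7.0 with […], 10 µM Taxol, ELIPA 1 and 2 reagents and 1.25 mg/mL microtubules. AMP-PNP, a slowly hydrolysable ATP analog and general ATPase inhibitor, tested at 1 mM. Reaction started with 1 mM Mg2+ATP at 22 °C and read kinetically at 360 nm. Run in triplicate.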

[2] = target: T2, Kinesin-like protein KIFC3 (Homo sapiens) (UniProt Q9BVG8); assay: Inhibition of porcine brain microtubule-stimulated human recombinant GST-tagged KIFC3 ATPase activity at 1 mM by microplate reader in presence of Mg2+ ATP relative to control; outline: as §1
T2 sequence (whole entry): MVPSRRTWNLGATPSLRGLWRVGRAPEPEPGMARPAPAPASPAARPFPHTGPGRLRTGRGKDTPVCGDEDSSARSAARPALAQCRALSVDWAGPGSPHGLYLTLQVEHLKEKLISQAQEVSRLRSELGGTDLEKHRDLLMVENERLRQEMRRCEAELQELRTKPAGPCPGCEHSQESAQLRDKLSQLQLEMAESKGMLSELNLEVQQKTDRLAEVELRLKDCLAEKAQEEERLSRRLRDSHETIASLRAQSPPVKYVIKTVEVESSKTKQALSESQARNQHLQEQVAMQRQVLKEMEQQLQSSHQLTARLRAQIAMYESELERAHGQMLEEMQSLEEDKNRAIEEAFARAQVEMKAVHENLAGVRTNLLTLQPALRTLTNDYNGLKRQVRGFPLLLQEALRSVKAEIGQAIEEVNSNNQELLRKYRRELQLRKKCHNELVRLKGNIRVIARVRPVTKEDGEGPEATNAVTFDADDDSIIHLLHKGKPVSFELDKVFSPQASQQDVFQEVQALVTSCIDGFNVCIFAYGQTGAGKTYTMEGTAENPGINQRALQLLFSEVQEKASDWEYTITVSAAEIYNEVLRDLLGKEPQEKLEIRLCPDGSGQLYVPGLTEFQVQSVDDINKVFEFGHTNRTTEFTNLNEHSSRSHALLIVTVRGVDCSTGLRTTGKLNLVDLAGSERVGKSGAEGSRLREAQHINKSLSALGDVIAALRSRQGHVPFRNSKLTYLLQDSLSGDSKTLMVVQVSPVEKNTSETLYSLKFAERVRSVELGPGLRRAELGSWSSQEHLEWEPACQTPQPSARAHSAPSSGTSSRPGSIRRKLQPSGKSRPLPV

[3] = tested on: MDA-MB-231; assay: Growth inhibition of human MDA-MB-231 cells incubated for 4 days by WST-1 assay; type: functional; conditions: MDA-MB-231, 96 h
Outline: (§2)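 Cells were kept at 37 °C under 5% CO2 and plated on day 0 at 500–5000 cells/well. On day 1 they received ten concentrations from 0.0025 to 50 µM (final), in triplicate. On day 4 WST-1 was added, followed by 30 min–4 h incubation and absorbance at 450 nm. GI50 is the concentration killing 50% of cells.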

[4] = tested on: HepG2; assay: Growth inhibition of human HepG2 cells incubated for 4 days by WST-1 assay; type: functional; conditions: HepG2, 96 h; outline: as §2
[5] = Growth inhibition of human HCT116 cells incubated for 4 days by WST-1 assay; type: functional; conditions: HCT-116, 96 h; outline: as §2
[6] = tested on: A549; assay: Growth inhibition of human A549 cells incubated for 4 days by WST-1 assay; type: functional; conditions: A549, 96 h; outline: as §2
[7] = tested on: MCF7; assay: Growth inhibition of human MCF7 cells incubated for 4 days by WST-1 assay; type: functional; conditions: MCF7, 96 h; outline: as §2

| GI50 [3] [µM] | GI50 [4] [µM] | GI50 [6] [µM] | GI50 [7] [µM] | Structure (SMILES) | inhibition [1] [%] | inhibition [2] [%] | GI50 [5] [µM] |
| --- | --- | --- | --- | --- | --- | --- | --- |
| – | – | – | – | Nc1ncnc2c1ncn2[C@@H]1O[C@H](COP(=O)(O)OP(=O)(O)NP(=O)(O)O)[C@@H](O)[C@H]1O | > 30 | > 30 | – |
| 16.8 | > 50 | 9.4 | 15.8 | COc1ccc2[nH]cc(/C(C#N)=C/c3cccnc3)c2c1 | – | – | 32.2 |
